From ChEMBL document CHEMBL1157985, “Antiplasmodial and cytotoxic activity of natural bisbenzylisoquinoline alkaloids” (J Nat Prod, 1999)

Key:
KB = assay: Cytotoxicity against human KB cells after 72 hrs by SRB assay; format: functional; conditions: read-out: ED50 (the source's name)
How it was run: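 KB-3 cells grown in DMEM with 10% FBS at 37 °C and 5% CO₂ to 60–70% confluence, then used 1 day after a medium change. Samples were dissolved in DMSO and serially diluted in 10% aqueous DMSO. 5×10⁴ cells were exposed for 72 h at 37 °C, then TCA-fixed, stained with 0.4% SRB and read at 515 nm. Zero-day control was subtracted and values expressed relative to solvent control; ED50 by nonlinear regression.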

Plasmodium falciparum [1] = assay: Antiplasmodial activity against chloroquine-sensitive Plasmodium falciparum D6 infected human erythrocytes as [3H]hypoxanthine uptake after 24 hrs; format: functional, organism-based
How it was run: (§1)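 P. falciparum (D6, W2) cultured in type A+ human erythrocytes, RPMI-1640 with NaHCO3, HEPES and 10% heat-inactivated human plasma, 37 °C under 5% O2/5% CO2/90% N2. Infected red cells at 0.5-1.0% parasitemia, 1.0% hematocrit exposed to compound, duplicate seven-point series, 24 h; then 0.5 μCi [3H]hypoxanthine per well for 18 h more. Filter harvest, scintillation counting; IC50 by nonlinear regression versus zero-drug controls.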

[2] = Selectivity index, ratio of ED50 for human KB cells to IC50 for […] Plasmodium falciparum D6; format: functional
Plasmodium falciparum [3] = assay: Antiplasmodial activity against chloroquine-resistant Plasmodium falciparum W2 infected human erythrocytes as [3H]hypoxanthine uptake after 24 hrs; format: functional, organism-based; how it was run: as §1
[4] = Selectivity index, ratio of ED50 for human KB cells to IC50 for chloroquine-resistant Plasmodium falciparum W2; format: functional

SMILES | EC50 (KB) [nM] | IC50 (Plasmodium falciparum [1]) [nM] | Selectivity Index [2] | IC50 (Plasmodium falciparum [3]) [nM] | Selectivity Index [4]
COc1cc2c3cc1Oc1cc(ccc1O)C[C@@H]1c4c(cc(OC)c(O)c4Oc4ccc(cc4)C[C@@H]3N(C)CC2)CC[N+]1(C)C.[Cl-] | > 32800 | 15300 | >2.1 | > 16400 | 2
COc1ccc2cc1Oc1cc3c(cc1OC)CCN=C3Cc1ccc(cc1)COc1c(OC)cc3c(c1O)[C@H](C2)N(C)CC3 | > 33800 | 346 | >98 | 169 | >200
COc1ccc2cc1Oc1cc3c(cc1OC)CCN[C@@H]3Cc1ccc(cc1)Oc1c3c(cc4c1[C@@H](C2)N(C)CC4)OCO3 | 14400 | 530 | 27.1 | 676 | 21.2
COc1ccc2cc1Oc1cc3c(cc1OC)CCN(C(C)=O)[C@H]3Cc1ccc(cc1)Oc1c3c(cc4c1[C@H](C2)N(C)CC4)OCO3 | 8360 | 2320 | 3.6 | 1200 | 7
COc1ccc2cc1Oc1cc3c(cc1OC)CCN(C)[C@@H]3Cc1ccc(cc1)Oc1c(O)c(OC)cc3c1[C@@H](C2)N(C)CC3 | 7700 | 128 | 60 | 387 | 20
COc1ccc2cc1Oc1cc3c(nccc3cc1OC)Cc1ccc(cc1)COc1c(OC)cc3c(c1O)[C@H](C2)N(C)CC3 | 14700 | 115 | 130 | 66 | 220
COc1cc2ccnc3c2cc1Oc1cc(ccc1O)C[C@H]1c2c(cc(OC)c(c2O)OCc2ccc(cc2)C3)CCN1C | > 33900 | 110 | >310 | 59 | >580
COc1ccc2cc1Oc1cc3c(cc1OC)CCN[C@H]3Cc1ccc(cc1)Oc1c3c(cc4c1[C@@H](C2)N(C)CC4)OCO3 | 8800 | 1270 | 7.5 | 662 | 13.3
COc1cc2c3cc1Oc1cc(ccc1O)C[C@H]1c4c(cc(OC)c(c4O)OCc4ccc(cc4)CC3NCC2)CCN1C (stereo not given in full) | 8580 | 348 | 24.6 | 199 | 43.2
COc1ccc2cc1Oc1cc3c(cc1OC)CCN=C3Cc1ccc(cc1)Oc1c3c(cc4c1[C@@H](C2)N(C)CC4)OCO3 | > 33900 | 4980 | >6.8 | 2100 | >16.1
COc1cc2c3cc1Oc1cc(ccc1O)C[C@@H]1c4c(cc5c(c4Oc4ccc(cc4)C[C@@H]3N(C(C)=O)CC2)OCO5)CCN1C | 8870 | 6890 | 1.3 | 4030 | 2.2
C[C@@H]1CC[C@H]2[C@@H](C)C(=O)O[C@@H]3O[C@@]4(C)CC[C@@H]1[C@]32OO4 [ARTEMISININ] | > 70900 | 15.1 | >4680 | 14.6 | >4860
COc1cc2c3cc1Oc1c(OC)c(OC)cc4c1[C@@H](Cc1ccc(O)c(c1)Oc1ccc(cc1)C[C@@H]3N(C)CC2)N(C)CC4 [BERBAMINE] | 9210 | 128 | 72 | 313 | 29
COc1ccc2cc1Oc1ccc(cc1)C[C@H]1c3c(cc4c(c3Oc3cc5c(cc3OC)CCN(C)[C@@H]5C2)OCO4)CCN1C [CEPHARANTHINE] | 9700 | 231 | 42 | 478 | 20
COc1ccc2cc1Oc1ccc(cc1)C[C@H]1c3cc(c(OC)cc3CCN1C)Oc1c(OC)c(OC)cc3c1[C@H](C2)N(C)CC3 [FANCHININ] | 5800 | 288 | 20 | 257 | 22
COc1ccc2cc1Oc1ccc(cc1)C[C@H]1c3cc(c(OC)cc3CCN1C)Oc1c(O)c(OC)cc3c1[C@H](C2)N(C)CC3 [FANGCHINOLINE] | 9210 | 179 | 51 | 306 | 30
COc1ccc2cc1Oc1ccc(cc1)C[C@H]1c3c(cc(OC)c(O)c3Oc3cc4c(cc3OC)CCN(C)[C@@H]4C2)CCN1C [HOMOAROMOLINE] | 10400 | 173 | 60 | 474 | 22
COc1ccc2cc1Oc1ccc(cc1)C[C@H]1c3c(cc(OC)c4c3Oc3cc5c(cc3O4)CCN(C)[C@H]5C2)CCN1C [ISOTRILOBINE] | 24000 | 388 | 62 | 788 | 30
COc1cc2c(cc1O)[C@H](Cc1ccc(OC)c(Oc3ccc(C[C@H]4c5cc(OC)c(OC)cc5CCN4C)cc3)c1)N(C)CC2 [NEOTHALIBRINE] | 10100 | 47 | 215 | 135 | 75
COc1ccc2cc1Oc1ccc(cc1)C[C@H]1c3c(cc(OC)c(OC)c3Oc3cc4c(cc3OC)CCN(C)[C@@H]4C2)CCN1C [OBABERINE] | 13800 | 371 | 37 | 347 | 40
COc1cc2c3cc1Oc1c(O)c(OC)cc4c1[C@@H](Cc1ccc(O)c(c1)Oc1ccc(cc1)C[C@@H]3N(C)CC2)N(C)CC4 [OBAMEGINE] | 14100 | 354 | 40 | 825 | 17
COc1ccc2cc1Oc1ccc(cc1)C[C@@H]1c3cc(c(OC)cc3CCN1C)Oc1c(OC)c(OC)cc3c1[C@@H](C2)N(C)CC3 [PHAEANTHINE] | 10800 | 305 | 35 | 498 | 22
C=C[C@H]1CN2CC[C@H]1C[C@H]2[C@H](O)c1ccnc2ccc(OC)cc12 [QUININE] | > 55400 | 23.4 | >285 | 250 | >222
COc1ccc2cc1Oc1ccc(cc1)C[C@@H]1NCCc3cc(OC)c4c(c31)Oc1cc3c(cc1O4)CCN(C)[C@H]3C2 [TRILOBINE] | 8300 | 169 | 49 | 451 | 19
